Results reported in the RNAGym collection of RNA variant scans (doi:10.1126/science.aae0568).
Fewer inactive variants are shown than the library holds.

B1: tRNA (parent)
chain: GUUCCGUUGGCGUAAUGGUAACGCGUCUCCCUCCUAAGGAGAAGACUGCGGGUUCGAGUCCCGUACGGAACG

Variants of: B1
Assay: yeast fitness relative to wild type (ratio to wild type); higher = fitter; tRNA-Arg(CCU), competitive growth, 37 C, YPD
Procedure, shortened: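 The tRNA-Arg(CCU) gene variants were made by chemical synthesis with a 3% per-site mutation rate at 69 sites and inserted at the native genomic locus of Saccharomyces cerevisiae. After pooling, the strains were competed in YPD at 37°C for 24 hours in six parallel replicates. Gene amplicons from the start population and each end population were read by 100-nucleotide paired-end sequencing, and Darwinian fitness relative to wild type was taken from genotype frequency changes. Genotypes needed ≥ 100 starting reads, and estimates < 0.5 were set to 0.5.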

| Variant | yeast fitness |
| --- | --- |
| C46U G48A C55U U59A | ≤ 0.5 |
| G44C G56A A57G | 0.543 |
| A43U G50A A57G | ≤ 0.5 |
| U47A C55G C66G | 0.639 |
| A45U C62U G63C | ≤ 0.5 |
| C46U A69U A70G | 0.761 |
| A45G A65G A70C | 0.666 |
| A45C G52A A69C | 0.568 |
| A45G C60G | 0.821 |
| A45G C60U | 0.743 |
| C46U G50A G56C C62A C66U | 0.582 |
| G44C C55U | 0.731 |
| A45C G52C | 0.762 |
| G44C G50C U54G C61G | 0.568 |
| A45U C61U | 0.974 |
| C46A U53A | 0.738 |
| A45G A65G | 1.04 |
| C46G G48C A65U G68A | ≤ 0.5 |
| C46A C49G C55U | 0.563 |
| C46U A57C U64C | ≤ 0.5 |
| C46A C62U A69C | 0.69 |
| A45G C49A | 0.609 |
| A45C G50A A65U | 0.643 |
| C46A A57G G68A | 0.605 |

| Variant | yeast fitness |
| --- | --- |
| C46A U64A A65C | 0.978 |
| C46G A69U | 1.03 |
| C46G A69C | 0.972 |
| A45C A70C | 1.05 |
| G44A C46U G58A | 0.687 |
| A45G A69C | 0.912 |
| A45G A69U | 1.01 |
| A45C C66G | 0.586 |
| C46U C55A | 0.587 |
| G44A C60G | 0.667 |
| A45U C49A | 0.57 |
| C46U C61U G67A | 0.535 |
| U47A G51A C55U | 0.642 |
| A45U G50U G68C A69U | ≤ 0.5 |
| G44A C55U G63A | ≤ 0.5 |
| G44A A57U | 0.635 |
| C46A G48C | 0.924 |
| C46G C55G A69G | ≤ 0.5 |
| G44C C66U A70C | 0.88 |
| G44C C60A C66U | ≤ 0.5 |
| A45C C46G G68A | 0.678 |
| C46A C55A A65C | 0.533 |
| C46G G48C | 1.02 |
| A43U G51A C55U | ≤ 0.5 |

| Variant | yeast fitness |
| --- | --- |
| A45U G51C G68A | ≤ 0.5 |
| C46A A57C C60A | ≤ 0.5 |
| A45C U64C A65C | 0.965 |
| C46A U59C | 0.898 |
| C46A U59G | 1.06 |
| G44C C66U | 0.692 |
| C46G C49A G67A | 0.606 |
| C46G C49A G67C | ≤ 0.5 |
| C46G C61G C62A | ≤ 0.5 |
| A45C C46G C49A A69U | ≤ 0.5 |
| A45U U53G G67A | ≤ 0.5 |
| A45U A65G A70C | 0.754 |
| C46U C61U | 0.956 |
| C46U C61A | 0.83 |
| G44C U54C C66U | 0.601 |
| C46A C49A A70C | ≤ 0.5 |
| G44A C49G | 0.714 |
| G44C C61A C66U | 0.824 |
| C46U C49U U53C | 0.703 |
| C46A G63A G67A | 0.552 |
| A45C G67A | 0.814 |
| G44A A45G G51C C66U A69C | 0.576 |
| A43U U47G U53G A69U | ≤ 0.5 |
| G44A C46U C62U | 0.723 |

| Variant | yeast fitness |
| --- | --- |
| A45U U59C | 0.897 |
| A45U U59G | 0.66 |
| G44A G51C | 0.572 |
| A45C C60A C66U | ≤ 0.5 |
| G44A C55U A69C | 0.585 |
| A45C U47A C66U | 0.595 |
| C46U G56C A69U | 0.54 |
| A45G C61G A65C A70U | ≤ 0.5 |
| A45U C46U | 1.09 |
| A45G A70G | 1.19 |
| A45G A70U | 0.913 |
| A43U U59A | 0.807 |
| A45C U54G | 0.605 |
| A45G C46G | 0.87 |
| C46A G68A A70C | 1.11 |
| A45C A69U | 0.959 |
| A45G G56A | 1.1 |
| G44C G63C | 0.623 |
| G44A A45C C49U C61G | ≤ 0.5 |
| A45C G58A C62U A69C | 0.59 |
| A45C G48A G67A | 0.829 |
| A45U C46G G63A | ≤ 0.5 |
| A45C G48C G50A U53C C66A | ≤ 0.5 |
| C46U U54C A69C | 0.778 |

| Variant | yeast fitness |
| --- | --- |
| A45C G48C A69U | 0.675 |
| C46A G67A | 0.88 |
| A45C G51C U64C | ≤ 0.5 |
| A45U G68C | 0.66 |
| A45U G68U | 0.836 |
| A45U G68A | 0.926 |
| G44A C46G | 0.928 |
| G44A C46A | 0.835 |
| A45G U47C | 1.01 |
| U47A C62A | 0.683 |
| U47A C62U | 0.842 |
| A43U G56A A70U | 0.948 |
| A45U G52A U64C A69U | ≤ 0.5 |
| G44C A45G G67A | 0.695 |
| A45C U59G | 0.713 |
| C46U C49A A65U | 0.554 |
| A45G C55A G56A G67A | ≤ 0.5 |
| C46U G63C | 0.753 |
| A43U G52C | 0.6 |
| A43U G52A | 0.663 |
| A45U G68A A70C | 0.641 |
| C46U C61G A70C | ≤ 0.5 |
| A45U C62U C66U | 0.704 |
| C46U A57U | 1 |

| Variant | yeast fitness |
| --- | --- |
| G44C G56A C66U | 0.634 |
| G44A G63C | 0.826 |
| G44A G63A | 0.97 |
| A45C U47C C49U | 0.806 |
| C46A G63C | 0.995 |
| C46A C62U | 1.02 |
| A45C G52A U53C G58A C62G | ≤ 0.5 |
| A45U C62G | 0.837 |
| A45U C62U | 1.07 |
| G44A C55U U64A A69C | ≤ 0.5 |
| A45G C49U A69U | 1.04 |
| G44A A57G G58A | 0.695 |
| U47A | 0.99 |
| C46G U59G C61G | ≤ 0.5 |
| A45U A57U U59G U64G | ≤ 0.5 |
| C46A C49A C61A | ≤ 0.5 |
| U47A A65C | 0.82 |
| U47A A65U | 0.68 |
| G44A A69U | 1.06 |
| C46U A70C | 0.976 |
| C46U G58C C60A | 0.637 |
| C46A G56A C61A | 0.603 |
| U47A C61U A70C | 0.558 |
| A45U G56C | 0.714 |

| Variant | yeast fitness |
| --- | --- |
| A45C A57U C60U A65C | ≤ 0.5 |
| G44U A70C | 0.813 |
| A43U G68C | 0.815 |
| A43U G68A | 0.669 |
| C46U C60A A69U | 0.57 |
| A45U G48C | 0.857 |
| A45U G67A | 0.767 |
| A45G G50C U54A G67A | 0.803 |
| G44C C60G A65G | 0.617 |
| A45U U54C U64A A69U | ≤ 0.5 |
| C46U C62A | 0.684 |
| C46U C62U | 1 |
| C46U U54C G58C G67A | ≤ 0.5 |
| A45U C66G | 0.617 |
| A45G G51A G67A | 0.601 |
| A45C U64G | 0.654 |
| A45C C55G | 0.528 |
| A45C U59C A70C | 0.741 |
| C46U C61A G67A | 0.568 |
| A45C C60A | 0.62 |
| C46G U59C | 1.05 |
| C46U A65U | 0.883 |
| A45C C49U G56A | 0.856 |
